MIC and IC90 data for three molecules are collected here from ChEMBL document CHEMBL1126202, “Dual-action penems and carbapenems” (J Med Chem, 1992).

SMILES strings stand for the structures.

By IC90 is commonly meant the concentration needed for an effect of 90%. A low value points to greater potency.

Assay [1] has as its system Bacteroides fragilis. Put plainly: In vitro antibacterial activity against bacteroides fragilis S2. The assay is classed as functional. The method, boiled down: (§1)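 Anaerobic MIC, run in microtiter plates in Schaedler's broth supplemented with coenzyme I and hemin. Incubated in an oxygen-free hydrogen–carbon dioxide atmosphere.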
Assay [2] addresses T1, Penicillin-binding protein 1 (Staphylococcus aureus (strain COL)) (UniProt F4NA86).
T1 sequence (whole entry): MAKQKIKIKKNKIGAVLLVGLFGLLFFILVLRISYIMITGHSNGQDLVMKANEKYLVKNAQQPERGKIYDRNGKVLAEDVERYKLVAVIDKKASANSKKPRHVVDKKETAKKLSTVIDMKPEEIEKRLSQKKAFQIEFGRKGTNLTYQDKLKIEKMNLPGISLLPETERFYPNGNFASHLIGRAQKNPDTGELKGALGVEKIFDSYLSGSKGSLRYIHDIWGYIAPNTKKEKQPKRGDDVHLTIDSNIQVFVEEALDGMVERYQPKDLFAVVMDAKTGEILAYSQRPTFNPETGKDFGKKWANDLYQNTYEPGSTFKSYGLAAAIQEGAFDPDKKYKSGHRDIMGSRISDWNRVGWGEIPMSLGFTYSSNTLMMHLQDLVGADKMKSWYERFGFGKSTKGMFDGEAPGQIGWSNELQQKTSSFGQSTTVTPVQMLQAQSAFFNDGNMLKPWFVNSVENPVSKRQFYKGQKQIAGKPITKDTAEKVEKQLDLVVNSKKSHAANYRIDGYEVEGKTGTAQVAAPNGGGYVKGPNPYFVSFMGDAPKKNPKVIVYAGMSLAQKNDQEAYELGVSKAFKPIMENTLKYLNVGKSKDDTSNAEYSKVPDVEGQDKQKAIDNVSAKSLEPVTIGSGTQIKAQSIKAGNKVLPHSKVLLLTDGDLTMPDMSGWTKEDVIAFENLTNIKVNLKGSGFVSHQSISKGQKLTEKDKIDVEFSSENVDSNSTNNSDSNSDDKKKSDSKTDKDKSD
Put plainly: Concentration inhibiting [14C]- Penicillin G binding to Staphylococcus aureus ATCC 29213 Penicillin binding protein 1, 87 kDa.

Assay [3] concerns Escherichia coli. Briefly: Minimum inhibitory concentration of the Penicillin G binding to Escherichia coli UB1005 PBPs.
Assay [4] relates to Hathewaya histolytica. Put plainly: In vitro antibacterial activity against clostridium histolyticum 503-86. The assay is classed as functional. The method, boiled down: as §1
For assay [5], the system named is Citrobacter freundii. Put plainly: In vitro antibacterial activity against citrobacter freundii BS-16 (constitutive beta-lactamase producer). The class given is functional. The method, boiled down: (§2)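 MIC was determined by agar dilution on Mueller-Hinton agar. Serial 2-fold aqueous dilutions were diluted 10-fold in agar to give final concentrations of 128 to 0.0156 μg/mL. Plates were inoculated by Steers replicator with overnight broth cultures diluted 100-fold.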

In assay [6] the target is T2, Penicillin-binding protein 2b (Staphylococcus aureus) (UniProt Q9XDB3).
T2 sequence (whole entry): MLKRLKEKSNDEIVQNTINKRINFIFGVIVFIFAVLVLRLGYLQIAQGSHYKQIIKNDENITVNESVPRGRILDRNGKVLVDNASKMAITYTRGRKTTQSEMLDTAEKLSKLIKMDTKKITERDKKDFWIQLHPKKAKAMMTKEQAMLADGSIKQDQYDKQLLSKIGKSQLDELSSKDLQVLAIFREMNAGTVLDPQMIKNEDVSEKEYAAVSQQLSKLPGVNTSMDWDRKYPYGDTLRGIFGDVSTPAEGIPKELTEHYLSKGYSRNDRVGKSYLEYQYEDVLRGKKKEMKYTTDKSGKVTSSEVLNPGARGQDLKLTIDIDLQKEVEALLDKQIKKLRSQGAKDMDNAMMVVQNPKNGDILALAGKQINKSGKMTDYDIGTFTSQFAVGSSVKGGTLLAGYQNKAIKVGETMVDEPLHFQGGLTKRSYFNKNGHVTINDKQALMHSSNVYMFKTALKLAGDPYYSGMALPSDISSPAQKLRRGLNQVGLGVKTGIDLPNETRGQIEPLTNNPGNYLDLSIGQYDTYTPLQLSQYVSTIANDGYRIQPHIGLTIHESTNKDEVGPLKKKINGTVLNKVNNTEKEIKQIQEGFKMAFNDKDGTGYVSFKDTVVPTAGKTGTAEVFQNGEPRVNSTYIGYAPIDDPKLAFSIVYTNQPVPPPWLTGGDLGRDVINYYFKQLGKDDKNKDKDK
Put plainly: Concentration inhibiting [14C]- Penicillin G binding to Staphylococcus aureus ATCC 29213 Penicillin binding protein 3, 85 kDa.

In assay [7] the test system is Escherichia coli. Put plainly: In vitro antibacterial activity against Escherichia coli UB1005 (nalidixic acid-resistant strain). The assay is classed as functional. Put shortly:
as §2

Assay [8] has as its system Staphylococcus aureus. Briefly: Minimum inhibitory concentration to the Penicillin G binding to Staphylococcus aureus ATCC 29213 Penicillin binding protein.
Assay [9] relates to Pseudomonas aeruginosa. Briefly: In vitro antibacterial activity against Pseudomonas aeruginosa 18SH (constitutive beta-lactamase producer). The class given is functional. The method, boiled down: as §2
Assay [10] concerns Hathewaya histolytica. Briefly: In vitro antibacterial activity against Clostridium histolyticum 503-86. The class given is functional.
Assay [11] has as its system Bacteroides fragilis. Briefly: In vitro antibacterial activity against Bacteroides fragilis S2. The class given is functional. Put shortly: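 Anaerobic MICs were determined in microtiter plates in Schaedler's broth supplemented with coenzyme I and hemin. Incubation was under an oxygen-free hydrogen-carbon dioxide atmosphere.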
In a further assay the test system is Streptococcus pneumoniae. Put plainly: In vitro antibacterial activity against Streptococcus pneumoniae 6301. The class given is functional. The method, boiled down: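 Streptococcal MICs were determined by agar dilution on brain heart infusion agar supplemented with 20 units/mL bovine liver catalase. Final concentrations were 128 to 0.0156 μg/mL from 2-fold dilutions. Inocula were overnight broth cultures diluted 100-fold, applied by Steers replicator.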

Assay [12] deals with T2, Penicillin-binding protein 2b (Staphylococcus aureus). Put plainly: Concentration inhibiting [14C]- Penicillin G binding to Staphylococcus aureus ATCC 29213 Penicillin binding protein 3, 75 kDa.
The subject of assay [13] is Escherichia coli. Put plainly: Minimum inhibitory concentration inhibiting [14C]- Penicillin G binding to Escherichia coli UB1005 PBPs.
For assay [14], the system named is Staphylococcus aureus. Put plainly: Minimum inhibitory concentration to the compound inhibiting [14C]- Penicillin G binding to Staphylococcus aureus ATCC 29213 Penicillin binding protein.
In a further assay the test system is Enterobacter cloacae. Briefly: In vitro antibacterial activity against Enterobacter cloacae P99 (constitutive beta-lactamase producer). The class given is functional.
A further assay concerns Klebsiella pneumoniae. Put plainly: In vitro antibacterial activity against Klebsiella pneumoniae A. The assay is classed as functional. The method, boiled down: as §2
Another assay relates to Serratia marcescens. Briefly: In vitro antibacterial activity against Serratia marcescens SM (constitutive beta-lactamase producer). The class given is functional. The method, boiled down:
as §2

In assay [15] the test system is Citrobacter freundii. Put plainly: In vitro antibacterial activity against Citrobacter freundii BS-16 (constitutive beta-lactamase producer). The class given is functional. Put shortly: as §2
The subject of another assay is Proteus vulgaris. Put plainly: In vitro antibacterial activity against Proteus vulgaris ATCC 6380 (constitutive beta-lactamase producer). The assay is classed as functional. The method, boiled down:
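Proteus MICs were determined by agar dilution on Mueller-Hinton agar containing 3% agar. Plates were replicator-inoculated with 100-fold-diluted overnight broth cultures.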

For assay [16], the system named is Pseudomonas aeruginosa. Put plainly: In vitro antibacterial activity against Ps. aeruginosa 18SH (constitutive beta-lactamase producer). The assay is classed as functional. The method, boiled down:
as §2

Assay [17] deals with Escherichia coli. Briefly: Minimum inhibitory concentration inhibiting [14C]- Penicillin G binding to Escherichia coli UB1005 PBPs.
Assay [18] concerns Penicillin-binding protein 3 FtsI (Escherichia coli K-12). Briefly: Concentration inhibiting [14C]- Penicillin G binding to Escherichia coli UB1005 PBP3 (penicillin binding protein) 60 kDa.
Assay [19] deals with T1, Penicillin-binding protein 1 (Staphylococcus aureus (strain COL)). Put plainly: Concentration inhibiting [14C]- Penicillin G binding to Staphylococcus aureus ATCC 29213 Penicillin binding protein 1 87 kDa.

On to `C[C@@H](O)[C@H]1C(=O)N2C(C(=O)[O-])=C(COC(=O)N3CCN(c4cc5c(cc4F)c(=O)c(C(=O)O)cn5C4CC4)CC3)S[C@H]12.[Na+]`, for which the MIC was 16 µg/mL in the assay with Bacteroides fragilis [1]; 4 µg/mL with Escherichia coli [3]; 0.25 µg/mL in the assay with Hathewaya histolytica [4]; 0.125 µg/mL in the assay on Citrobacter freundii [5]; 4 µg/mL against Escherichia coli [7]; 0.25 µg/mL in the assay with Staphylococcus aureus [8]. The MIC in the assay on Pseudomonas aeruginosa [9] came out at 1 µg/mL. Moreover, the IC90 in assay [2] and in [6] was 2 µg/mL in each case.

Consider `C[C@@H](O)[C@H]1C(=O)N2C(C(=O)[O-])=C(CO)S[C@H]12.[Na+]`, for which the MIC was under 0.125 µg/mL against Hathewaya histolytica [10]; under 0.125 µg/mL against Bacteroides fragilis [11]; 0.125 µg/mL in the assay on Streptococcus pneumoniae; 4 µg/mL in the assay on Escherichia coli [13]; 0.25 µg/mL in the assay on Staphylococcus aureus [14]; 8 µg/mL against Enterobacter cloacae. For the same molecule, the MIC in the assay with Klebsiella pneumoniae was 4 µg/mL; in the assay on Serratia marcescens, 8 µg/mL; against Citrobacter freundii [15], 4 µg/mL; in the assay on Proteus vulgaris it was 8 µg/mL; against Pseudomonas aeruginosa [9], 8 µg/mL. Moreover, the IC90 in [2] was found to be 30 µg/mL; in assay [12] it was 10 µg/mL.

On to `C[C@@H](O)[C@H]1C(=O)N2C(C(=O)[O-])=C(COC(=O)c3cn(CCF)c4c(F)c(N5CCN(C)CC5)c(F)cc4c3=O)S[C@H]12.[Na+]`, for which the MIC was 4 µg/mL in the assay with Pseudomonas aeruginosa [16]; under 0.125 µg/mL against Bacteroides fragilis [1]; 2 µg/mL in the assay with Escherichia coli [17]; under 0.125 µg/mL in the assay with Hathewaya histolytica [4]; 0.5 µg/mL in the assay on Citrobacter freundii [5]; 2 µg/mL against Escherichia coli [7]. The IC90 in assay [18] stood at 30 µg/mL; in [12] it was 0.5 µg/mL; in assay [19], 0.5 µg/mL.
